Experimental findings from ChEMBL document CHEMBL3244386, “Synthesis of fused [1,2,6]thiadiazine 1,1-dioxides as potential transition-state analogue inhibitors of xanthine oxidase and guanase” (J Med Chem, 1979) are described below.

Data set [1] is filed under the species Oryctolagus cuniculus. The experiment in a line: Inhibition of rabbit liver guanase using guanine as substrate at 0.4 mM. In a few lines: (§1)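 Rabbit liver guanase assay in 1.0 mL pH 7.4 0.05 M Tris-HCl with 13.3 µM guanine, started by adding enzyme. Guanine disappearance was followed at 248 nm and compared with a reaction run without inhibitor.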
Data set [2] has as its target T1, Xanthine dehydrogenase/oxidase (Homo sapiens, UniProt P47989). The experiment in a line: Inhibition of xanthine oxidase (unknown origin) assessed as conversion of xanthine to uric acid under anaerobic condition at 5 X 10^-4 M after 1 hr. Particulars: 500 µM. In a few lines:
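Reduced-form incubation: xanthine oxidase (50 µL of 1.2 µM), 1.0 mL of a 5 × 10⁻⁴ M compound solution and EDTA in pH 7.4 Tris were purged with N₂. Xanthine was added to reduce the enzyme, and the sealed tube was held 1 h at 25 °C (compound:enzyme 8.3 × 10³). The tube was then opened to air, xanthine added, and the 295 nm initial rate compared with controls.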

Data set [3] has as its target T1, Xanthine dehydrogenase/oxidase. The experiment in a line: Inhibition of xanthine oxidase (unknown origin) assessed as conversion of xanthine to uric acid under aerobic condition at 0.5 mM after 1 hr. Particulars: 500 µM. In a few lines: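 Oxidized-form incubation: xanthine oxidase (50 µL of 1.2 µM) was incubated aerobically for 1.0 h with 1.0 mL of a 5 × 10⁻⁴ M compound solution and EDTA in Tris-HCl buffer, total 2.75 mL. Xanthine was then added, and the initial rate of uric acid formation was read at 295 nm against controls without compound.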

Data set [4] is described as follows: Noncompetitive inhibition of rabbit liver guanase using guanine as substrate by Dixon plot analysis. Further details: species or system Oryctolagus cuniculus. The essentials:
(§2)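 Kinetics used rabbit liver guanase in pH 7.4 0.05 M Tris-HCl, with guanine at 20, 10, 6.4 and 4.8 µM and four inhibitor concentrations, read at 248 nm. Lineweaver–Burk (1/V vs 1/[S]) and Dixon (1/V vs [I]) plots were drawn. Ki was taken from the Dixon x-intercept ([…]).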

For data set [5], the species on record is Oryctolagus cuniculus. The experiment in a line: Noncompetitive inhibition of rabbit liver guanase using guanine as substrate by Lineweaver-Burk plot analysis. The essentials:
as §2

The species named for data set [6] is Oryctolagus cuniculus. The experiment in a line: Inhibition of rabbit liver guanase using 13.3 uM guanine as substrate assessed as ([I]/[S])50. The essentials:
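Rabbit liver guanase in 1.0 mL pH 7.4 0.05 M Tris-HCl with 13.3 µM guanine and varying inhibitor, started by adding enzyme. Guanine loss read at 248 nm. V0/Vi was plotted against [I], and I50 was taken where V0/Vi = 2, then expressed relative to the substrate level. Values were reproducible within ±20%.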

The nature of data set [7]: Dissociation constant, pKa of the compound by titrimetric analysis. The class given is physicochemical.
Data set [8] is filed under the species Oryctolagus cuniculus. The experiment in a line: Inhibition of rabbit liver guanase using guanine as substrate compound treated at 46 times substrate concentration. In a few lines:
as §1

The species named for data set [9] is Oryctolagus cuniculus. Briefly: Inhibition of rabbit liver guanase using guanine as substrate compound treated at 28 times substrate concentration. In a few lines: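 Rabbit liver guanase, diluted from a 10 mg protein/mL stock, run at pH 7.4 in 0.05 M Tris-HCl with 13.3 µM guanine as substrate. Inhibitor was added at varying amounts, at least 28 times the substrate concentration. The enzyme was added last to start the reaction. Guanine loss was followed at 248 nm, and velocities were compared with the uninhibited control.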

The species entered for data set [10] is Oryctolagus cuniculus. Briefly: Inhibition of rabbit liver guanase using guanine as substrate compound treated at 32 times substrate concentration. In a few lines: as §1

Active and inactive are the calls of the source. The rule behind the calls is not given here.

T1 sequence (P47989 whole entry): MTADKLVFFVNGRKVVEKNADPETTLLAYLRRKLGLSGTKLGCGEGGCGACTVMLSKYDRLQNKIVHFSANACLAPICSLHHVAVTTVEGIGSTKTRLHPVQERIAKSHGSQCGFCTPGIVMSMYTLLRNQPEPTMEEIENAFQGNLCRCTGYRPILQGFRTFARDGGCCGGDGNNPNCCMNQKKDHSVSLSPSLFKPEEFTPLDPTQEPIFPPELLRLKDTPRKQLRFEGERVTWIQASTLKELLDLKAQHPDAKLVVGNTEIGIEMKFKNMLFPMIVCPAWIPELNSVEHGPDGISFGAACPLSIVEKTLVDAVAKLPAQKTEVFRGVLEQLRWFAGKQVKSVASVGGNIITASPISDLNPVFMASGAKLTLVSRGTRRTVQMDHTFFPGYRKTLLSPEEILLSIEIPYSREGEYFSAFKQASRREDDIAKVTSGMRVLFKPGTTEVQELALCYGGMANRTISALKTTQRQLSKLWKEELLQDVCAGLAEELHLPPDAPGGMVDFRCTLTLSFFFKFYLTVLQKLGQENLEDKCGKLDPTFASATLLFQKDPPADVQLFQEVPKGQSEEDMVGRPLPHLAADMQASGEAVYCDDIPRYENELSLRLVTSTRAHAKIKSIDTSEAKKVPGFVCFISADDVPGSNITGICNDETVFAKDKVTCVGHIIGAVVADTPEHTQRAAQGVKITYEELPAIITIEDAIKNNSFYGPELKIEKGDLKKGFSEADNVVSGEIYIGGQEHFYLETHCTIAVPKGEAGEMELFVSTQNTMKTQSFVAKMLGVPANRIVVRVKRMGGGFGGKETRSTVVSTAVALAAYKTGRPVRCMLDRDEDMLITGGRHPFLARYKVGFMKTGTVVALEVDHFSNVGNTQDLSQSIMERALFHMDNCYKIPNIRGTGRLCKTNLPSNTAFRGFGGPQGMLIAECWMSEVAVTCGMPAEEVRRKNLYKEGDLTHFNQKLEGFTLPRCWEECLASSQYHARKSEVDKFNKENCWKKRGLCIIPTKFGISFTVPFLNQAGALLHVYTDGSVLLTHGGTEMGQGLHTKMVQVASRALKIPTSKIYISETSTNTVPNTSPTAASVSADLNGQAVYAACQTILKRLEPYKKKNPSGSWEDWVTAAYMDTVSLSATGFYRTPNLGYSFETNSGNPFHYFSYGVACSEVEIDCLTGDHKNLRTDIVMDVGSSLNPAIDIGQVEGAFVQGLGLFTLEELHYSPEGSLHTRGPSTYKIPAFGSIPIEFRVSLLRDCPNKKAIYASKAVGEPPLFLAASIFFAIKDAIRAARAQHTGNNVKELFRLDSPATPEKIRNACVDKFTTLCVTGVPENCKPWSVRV

As for `O=c1[nH]cnc2nsnc12`, in data set [1], the inhibition result was “inactive”.
In the case of `NC1=NS(=O)(=O)Nc2nc[nH]c21`, the “inhibition (INH)” value in data set [2] and in data set [3] was “Not Active” throughout.
Broadly, the Ki is a dissociation constant, usually derived from enzyme kinetics or from competition with a known ligand. Read a low Ki as tighter binding. In general, pKa refers to the negative logarithm of the acid dissociation constant. High values mean a group that holds its proton tightly, low ones a group that gives up its proton readily. As for `NC1=NS(=O)(=O)Nc2nsnc21`, in data set [4], the inhibitory constant (Ki) was found to be 190 µM. The “inhibition (INH)” value in [2] and in data set [3] was “Not Active” each time. Also, the inhibition result in [5] is “Active”. In addition, the Ratio in data set [6] worked out at 11. The same compound gave a pKa in [7] of 3.2.
For `NC1=NS(=O)(=O)Nc2[nH]cnc21`, in data set [8], the inhibition result was “inactive”.
In [4], `O=C1NS(=O)(=O)Nc2[nH]ncc21` returned an inhibition constant Ki of 250 µM. Besides, the “inhibition (INH)” value in data set [2] and in [3] was “Not Active” in each case. For the same compound, the inhibition entry in data set [5] is “Active”. In [6], the Ratio worked out at 15. Moreover, the pKa in [7] is 6.5.
Take `O=C1NS(=O)(=O)Nc2nc[nH]c21`: the “inhibition (INH)” value in data set [2] and in data set [3] was “Not Active” in each case. Further, the inhibition result in [9] was “inactive”.
For the compound `NC1=NS(=O)(=O)Nc2[nH]ncc21`, the “inhibition (INH)” value in [2] and in data set [3] was “Not Active” in each case. Also, the inhibition result in data set [10] was “inactive”. This compound displayed a pKa in data set [7] of 4.1.
